Compounds with a hit are over-represented: about 2.3% of the library has one in this group of screens.
TAAR1 antag: human TAAR1 antagonism; Q96RJ0; inhibition, % at 3 µM; actives 1.5% (n = 360,000); CHO RD-HGA16 TAAR1, Fluo-8 calcium fluorescence, antagonist;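 active = inhibition above a per-plate cutoff, the mean inhibition of test compounds on that plate plus 3 SD, cut at about 49% in these data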
Target sequence (Q96RJ0 whole entry, looked up): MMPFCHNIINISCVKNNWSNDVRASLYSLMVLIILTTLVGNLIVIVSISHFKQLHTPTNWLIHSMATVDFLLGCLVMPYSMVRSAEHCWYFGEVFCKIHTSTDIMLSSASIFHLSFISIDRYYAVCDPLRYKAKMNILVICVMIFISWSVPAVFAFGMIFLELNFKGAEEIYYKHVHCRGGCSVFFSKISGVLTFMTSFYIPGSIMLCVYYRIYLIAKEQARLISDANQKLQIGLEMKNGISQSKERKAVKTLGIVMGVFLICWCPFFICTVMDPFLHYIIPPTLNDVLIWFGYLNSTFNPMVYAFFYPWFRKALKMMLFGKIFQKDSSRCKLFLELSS
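System: RD-HGA16 CHO cells with stable hTAAR1 and Gα16 | Probe or stimulus: EC80 β-phenethylamine stimulus | Dosing: 3 µM, single point | Times: Dye loading 75 min at 37 °C, then 30 min room temperature | Measured by: Fluo-8 calcium-sensitive fluorescence | Read-out basis: % inhibition of agonist calcium response | Replicates: n of 1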
OXTR potentiator: potentiators of human oxytocin receptor; P30559; CHO-OTR cells, Fluo-8 calcium fluorescence, potentiator mode; 0% = oxytocin EC15, 100% = EC100; activation, % at 3 µM; actives 0.061% (n = 320,000); AID 2445;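 active = activation above that plate's cutoff, the mean activation of tested compounds plus 3 SD, cut at about 6.6% in these data, passing the limit was not always enough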
Target sequence (P30559 whole entry, looked up): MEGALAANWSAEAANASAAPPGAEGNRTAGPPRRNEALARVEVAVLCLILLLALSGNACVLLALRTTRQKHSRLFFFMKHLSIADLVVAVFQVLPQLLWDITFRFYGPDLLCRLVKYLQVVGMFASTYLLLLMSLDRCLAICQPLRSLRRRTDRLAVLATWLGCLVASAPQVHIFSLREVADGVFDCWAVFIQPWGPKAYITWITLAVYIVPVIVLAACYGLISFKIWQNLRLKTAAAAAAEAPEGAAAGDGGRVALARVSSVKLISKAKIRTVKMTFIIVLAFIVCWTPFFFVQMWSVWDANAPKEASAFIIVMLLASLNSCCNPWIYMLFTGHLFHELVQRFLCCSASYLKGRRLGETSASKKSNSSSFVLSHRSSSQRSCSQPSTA
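System: human OTR in CHO cells / Also added: sub-maximal oxytocin, roughly EC15 / Control set: EC15 oxytocin low, 75 nM oxytocin high / Schedule: 6 min compound pre-incubation at room temperature, 100 s kinetic read / Compound: single-point 3.0 µM / Replication: singlicate / Technique: Fluo-8 calcium dye fluorescence / Read-out basis: % activation of max/min ratio relative to oxytocin controls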
TAAR1 ag: agonists of human TAAR1; actives 0.99% (n = 360,000); AID 624467; CHO RD-HGA16 TAAR1, Fluo-8 calcium fluorescence; vehicle wells 0%, saturating PEA agonist 100%; activation, % at 3 µM;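 active = activation above the mean activation of all test compounds in the run plus 3 SD, cut at about 38% in these data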
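Assay system – CHO-derived RD-HGA16 cells with stable Gα16 and human TAAR1 · Compound dosing – one-point dosing at 3 µM (nominal) · Incubation – 17-24 h seeding, 75 min 37 °C dye, 30 min RT · Measured by – kinetic Fluo-8 calcium fluorescence · Control set – DMSO vehicle as 0%, PEA at EC100 as 100% · Repeats – single well for each compound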
OXTR agonist: activates the human oxytocin receptor | P30559 | CHO-OTR cells, Fluo-8 calcium fluorescence; normalized: DMSO 0%, oxytocin 100% | activation, % at 3 µM | actives 0.32% (n = 320,000) | AID 2435;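 active = activation above the mean of all tested compounds plus 3 SD, cutoff set per screening run, cut at about 20% in these data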;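 note: peak over basal fluorescence ratio from a 100 s FLIPR kinetic read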
V1aR counter: activates human V1a receptor in oxytocin agonist counter-screen; P37288; AID 2797; CHO-V1R cells, Fluo-8 calcium fluorescence, agonist mode; 0% DMSO, 100% 3 nM vasopressin; actives 0.25% (n = 320,000); activation, % at 3 µM;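 active = activation above the mean activation of all tested compounds plus 3 SD, per screening run, cut at about 20% in these data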;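 note: signal is peak over basal fluorescence ratio across a 100 second FLIPR read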
TAAR1 nonsel count: nonselective antagonism, TAAR1 counter-screen; shares compounds with TAAR1 antag; AID 651780; inhibition, % at 3 µM; actives 77% (n = 2,400); counterscreen cell line, calcium fluorescence, antagonist mode; in the data active = inhibition above about 22%;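 note: CHO-Ga16 host cells stimulated with ATP at an EC80 level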
TAAR1 ant conf: confirmation of human TAAR1 antagonists. TAAR1-expressing cells, fluorescence antagonist read-out. inhibition, % at 3 µM. AID 651785. shares compounds with TAAR1 antag. actives 40% (n = 2,400); in the data active = inhibition above about 49%;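 note: CHO-Ga16 host cells challenged with agonist PEA near its EC80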
Ga16 ag counter-1: counter-screen for TAAR1 antagonists: nonselective Ga16 agonists | shares compounds with TAAR1 antag | Ga16-expressing cells, calcium fluorescence, agonist counterscreen | activation, % at 3 µM | actives 18% (n = 2,400) | AID 651953; in the data active = activation above about 12%
TAAR1 ag counter: TAAR1 agonism, antagonist counter-screen; shares compounds with TAAR1 antag; hTAAR1 cell line, fluorescence activation, agonist mode; activation, % at 3 µM; actives 2% (n = 2,400); in the data active = activation above about 37%;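 note: CHO cells stably expressing TAAR1 with calcium dye readout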
TAAR1 ag conf: human TAAR1 agonism, confirmed | activation, % at 3 µM | shares compounds with TAAR1 ag | actives 82% (n = 2,400) | CHO RD-HGA16 TAAR1, Fluo-8 calcium fluorescence; scaled: DMSO 0%, maximal phenethylamine 100%;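 active = activation above a cutoff set at the run's mean compound activation plus 3 SD, cut at about 39% in these data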
Ga16 ag counter-2: nonselective agonism, TAAR1 counter-screen | AID 651787 | CHO-Ga16 parental, Fluo-8 calcium fluorescence; normalized to maximal ATP response, DMSO zero | actives 50% (n = 2,400) | activation, % at 3 µM | shares compounds with TAAR1 ag;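 active = activation above the run cutoff, the mean activation over all tested wells plus 3 SD, cut at about 12% in these data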
TAAR1 desens: human TAAR1 agonist that also desensitizes the receptor. actives 46% (n = 2,400). CHO RD-HGA16 hTAAR1, Fluo-8 calcium, beta-PEA response inhibition. shares compounds with TAAR1 ag. inhibition, % at 3 µM;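 active = inhibition above the run cutoff, the mean inhibition of all test compounds plus 3 SD, cut at about 49% in these data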;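 note: beta-PEA stimulus applied at its EC80; loss of beta-PEA calcium signal after compound pretreatment read as receptor desensitization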
Ga16 antag count: nonselective Ga16 antagonism, counter-screen; CHO-Ga16 ATP-induced calcium, Fluo-8 fluorescence; shares compounds with TAAR1 ag; inhibition, % at 3 µM; actives 39% (n = 2,400);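 active = inhibition above the plate's mean compound inhibition plus 3 SD, computed per plate, cut at about 22% in these data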
Hits are given with their value; – = inactive; · = no result shown.

SMILES	TAAR1 antag	OXTR potentiator	TAAR1 ag	OXTR agonist	V1aR counter	TAAR1 nonsel count	TAAR1 ant conf	Ga16 ag counter-1	TAAR1 ag counter	others
COc1ccc(-n2c(/C=C/c3ccc(O)c(OC)c3)nc3ccccc3c2=O)cc1	59.2	–	–	–	–	28.9	–	–	–
COC(=O)C1C(c2ccc(F)cc2)CC2CCC1N2C (centres undefined)	–	·	–	·	·	·	·	·	·
O=c1c2ccccc2nc(-c2cccs2)n1-c1ccccc1	–	–	–	–	–	·	·	·	·
CCOC(=O)CC(SP1(=S)OCC2(CCCCC2)CO1)C(=O)OCC (centres undefined)	57.9	·	–	·	·	–	–	–	–
COc1ccc2c(c1)CC1(CN2C)C(=O)NC(=O)N(CCc2ccccc2)C1=O (centres undefined)	–	–	–	–	–	·	·	·	·
C[C@H]1CCCC(=O)CCC/C=C/c2cc(O)cc(O)c2C(=O)O1	–	–	–	–	–	·	·	·	·
C=C1C(C)C2C(Cc3ccccc3)NC(=O)C23OC(=O)/C=C/C(O)CCCC(C)C/C=C/C3C1O (centres undefined)	69.8	·	–	·	·	–	50.1	13.2	–
COc1ccc2nc(-c3ccc(CN4CCC(n5nnc6ccccc65)CC4)cc3)c(-c3ccccc3)nc2c1	50.5	·	–	·	·	–	–	–	–
CCC1(Oc2ccccc2)C(=O)NC(=O)NC1=O	–	·	–	·	·	·	·	·	·
COc1cccc(NP(=O)(Oc2ccc(Cl)cc2)Oc2ccc(Cl)cc2)c1	58.8	–	–	–	–	–	–	–	–
COC(=O)C1=C(c2ccc(F)cc2OCc2ccccc2)C[C@@H]2CC[C@H]1N2C(=O)NC1CC1	–	–	–	–	–	·	·	·	·
COC(=O)C1=C(c2ccc(F)cc2OCc2ccccc2)C[C@@H]2CC[C@H]1N2C(=O)NCCOc1ccc(OC)cc1	59.1	–	–	–	–	–	–	–	–
Cc1nc2ccccc2c(=O)n1-c1ccc(-c2ccccc2)cc1	50.4	–	–	–	–	22.9	–	–	–
CCOC(=O)C1(CCc2ccccc2)CCN(CC(O)CO)CC1 (centres undefined)	–	–	–	–	–	·	·	·	·
COc1ccc(-n2nnnc2C(c2ccccc2OC(F)(F)F)N2CCC(n3c(=O)[nH]c4ccccc43)CC2)cc1 (centres undefined)	–	·	–	·	·	·	·	·	·
CC(C)NC1C2CCC(CC2)C1(O)c1ccc(Cl)c(Cl)c1 (centres undefined)	–	·	–	·	·	·	·	·	·
COCCO[C@H]1CCC2C3CC=C4C[C@@H](O)CC[C@]4(C)C3CC[C@@]21C (some centres undefined)	–	–	–	–	–	·	·	·	·
COc1ccccc1CCNCc1cc2c(cc1[N+](=O)[O-])OCO2	·	–	·	–	–	·	·	·	·	Ga16 ag counter-2=–;Ga16 antag count=–
O=C1NC(=O)C(Cc2ccccc2)(Cc2ccccc2)C(=O)N1Cc1ccccc1	59.9	·	–	·	·	–	–	–	–
O=P(Nc1cccc(F)c1)(Oc1ccccc1F)Oc1ccccc1F	89.7	–	–	–	–	28.6	66.8	–	–
COC(=O)C1=C(c2ccc(F)cc2OCc2ccccc2)C[C@@H]2CC[C@H]1N2C(=O)NCCOc1ccccc1	69.4	–	–	–	–	–	–	13.1	–
Cc1ccc2nc(-c3ccc(CN4CCC(n5nnc6ccccc65)CC4)cc3)c(-c3ccccc3)nc2c1	74.8	·	–	·	·	27.1	–	–	–
CCC(C)N1C(=O)NC(=O)C2(Cc3c(ccc4ccccc34)N(C)C2)C1=O (centres undefined)	56.0	–	–	–	–	32.9	51.7	–	–
C#CCOC(=O)C1=CCCN(C)C1	–	–	–	–	–	·	·	·	·
CC(C)(C)[C@]1(O)C[C@@H]2OC(=O)C[C@@]23C(=O)O[C@@H]2OC(=O)[C@@H](O)C213 (some centres undefined)	–	–	–	–	–	·	·	·	·
SMILES	TAAR1 antag	OXTR potentiator	TAAR1 ag	OXTR agonist	V1aR counter	TAAR1 nonsel count	TAAR1 ant conf	Ga16 ag counter-1	TAAR1 ag counter	others
COC(=O)C1=C(c2ccc(F)cc2OCc2ccccc2)C[C@@H]2CC[C@H]1N2C(=O)NCc1cccc(OC)c1	74.3	–	–	–	–	28.8	–	–	–
COC(=O)C1=C(c2ccc(F)cc2OCc2ccccc2)C[C@@H]2CC[C@H]1N2C(=O)NCc1ccc(OC)cc1	61.8	–	–	–	–	–	–	–	–
COC(=O)C1=C(c2ccc(F)cc2OCc2ccccc2)C[C@@H]2CC[C@H]1N2C(=O)NCc1cccc(C(F)(F)F)c1	–	–	–	–	–	·	·	·	·
COC(=O)C1=C(c2ccccc2OCc2ccccc2)C[C@@H]2CC[C@H]1N2C(=O)NCc1cccc(F)c1	–	–	–	–	–	·	·	·	·
CCOC(=O)C(O)(c1ccc(NC(=O)Oc2ccccc2)cc1)C(F)(F)F (centres undefined)	–	–	–	–	–	·	·	·	·
C#C[C@]1(O)[C@H](O)CC2C3CC[C@H]4C[C@@H](O)CC[C@]4(C)C3CC[C@@]21C (some centres undefined)	–	–	–	–	–	·	·	·	·
CC(C)Oc1ccc(CCN)cc1Cl	–	–	51.7	–	–	·	·	·	·	TAAR1 ag conf=67.5;Ga16 ag counter-2=–;TAAR1 desens=–;Ga16 antag count=–
COc1ccc(-n2c(/C=C/c3ccc(O)cc3)nc3ccccc3c2=O)cc1	65.8	–	–	–	–	30.4	–	–	–

Source: PubChem
